For experiment [1], the system named is MCF7. Description: Concentration required to inhibit proliferation of human mammary adenocarcinoma MCF-7 cell line was determined using MTT assay. Format: functional, cell-based. Summed up:
(§1)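 MCF-7 human mammary adenocarcinoma cells (5 · 10^3) seeded in 24-well plates in RPMI-1640 with 10% fetal calf serum, penicillin (50 unit/mL) and streptomycin, 37 C, 5% CO2. Compounds added 3 h after plating. After 24 h exposure, medium replaced and cultures incubated a further 72 h. Cell population measured by MTT absorbance. IC50 values calculated from the data.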
Background: Tetrazolium assays rely on reduction of a dye to a coloured formazan, in cell work by metabolically active cells.

Experiment [2] has as its system MCF7. In words: Percent control of human mammary adenocarcinoma MCF-7 cell line proliferation at 3 ng/mL. It is filed as functional. In short, it runs like this: as §1
Experiment [3] deals with MCF7. In words: Percent control of human mammary adenocarcinoma MCF-7 cell line proliferation at 30 ng/mL. Format: functional. Summed up: as §1
The subject of experiment [4] is MCF7. Description: Percent control of human mammary adenocarcinoma MCF-7 cell line proliferation at 300 ng/mL. Format: functional. Summed up:
as §1

Experiment [5] deals with MCF7. Description: Percent control of human mammary adenocarcinoma MCF-7 cell line proliferation at 0.3 ng/mL. Format: functional. Summed up: as §1

In brackets after ≈: the same amount, converted by molar mass. A value given as a limit tells only on which side of the number the result lay.

Turning to `COc1c(NC2CC(O[C@H]3C[C@](O)(C(C)=O)Cc4c(O)c5c(c(O)c43)C(=O)c3c(O)cccc3C5=O)OC(C)C2O)c(=O)c1=O` (stereo partly drawn), 0.299 µg/mL (≈ 0.48 µM) corresponded to half-maximal inhibition in the experiment with MCF7 [1] (IC50). Also, the Control with MCF7 [2] worked out at 89.7%; in the experiment on MCF7 [3], 81%; with MCF7 [4], 46.3%.
For the molecule `COc1cccc2c1C(=O)c1c(O)c3c(c(O)c1C2=O)C[C@@](O)(C(C)=O)C[C@@H]3OC1CC(/N=c2/c(O)c(O)/c2=N/C2CC(O[C@@H]3C[C@@](O)(C(C)=O)Cc4c(O)c5c(c(O)c43)C(=O)c3c(OC)cccc3C5=O)OC(C)C2O)C(O)C(C)O1` (stereo partly drawn), the IC50 – broadly, the point on the concentration scale where inhibition reaches its midpoint – in the experiment on MCF7 [1] was determined as 0.109 µg/mL (≈ 0.0958 µM). Also, the Control in the experiment on MCF7 [2] was 72.7%; with MCF7 [3] it was 60.7%; in the experiment with MCF7 [4], 42%.
For `COc1cccc2c1C(=O)c1c(O)c3c(c(O)c1C2=O)C[C@@](O)(C(=O)CO)C[C@@H]3OC1CC(/N=c2/c(O)c(O)/c2=N/C2CC(O[C@@H]3C[C@@](O)(C(=O)CO)Cc4c(O)c5c(c(O)c43)C(=O)c3c(OC)cccc3C5=O)OC(C)C2O)C(O)C(C)O1` (stereo partly drawn), in that order: greater than 0.3 µg/mL, 88%, 84.5% and 68.4%.
The like results for `COc1cccc2c1C(=O)c1c(O)c3c(c(O)c1C2=O)C[C@@](O)(C(=O)CO)C[C@@H]3OC1CC(/N=c2/c(O)c(O)/c2=N\CCCCCC/N=c2\c(O)c(O)\c2=N\C2CC(O[C@H]3C[C@](O)(C(=O)CO)Cc4c(O)c5c(c(O)c43)C(=O)c3c(OC)cccc3C5=O)OC(C)C2O)C(O)C(C)O1` (stereo partly drawn) were, in that order, greater than 0.3 µg/mL, 87%, 86.1% and 82.4%.
For `COc1cccc2c1C(=O)c1c(O)c3c(c(O)c1C2=O)C[C@@](O)(C(C)=O)C[C@@H]3OC1CC(/N=c2/c(O)c(O)/c2=N\CCCCCC/N=c2\c(O)c(O)\c2=N\C2CC(O[C@H]3C[C@](O)(C(C)=O)Cc4c(O)c5c(c(O)c43)C(=O)c3c(OC)cccc3C5=O)OC(C)C2O)C(O)C(C)O1` (stereo partly drawn), in that order: 0.087 µg/mL (≈ 0.0655 µM), 104%, 50% and 32%.
In turn, `CC(=O)[C@]1(O)Cc2c(O)c3c(c(O)c2[C@@H](OC2CC(N)C(O)C(C)O2)C1)C(=O)c1c(O)cccc1C3=O.Cl` (stereo partly drawn) came in with an IC50 in the experiment with MCF7 [1] of 0.0483 µg/mL. Also, the Control is listed as 93.2% in the experiment on MCF7 [2], 77% in the experiment on MCF7 [3], 107% in the experiment with MCF7 [5] and 9.1% in the experiment on MCF7 [4].
Take `COc1cccc2c1C(=O)c1c(O)c3c(c(O)c1C2=O)C[C@@](O)(C(C)=O)C[C@@H]3OC1CC(Nc2c(OC)c(=O)c2=O)C(O)C(C)O1` (stereo in doubt; 5): in the experiment on MCF7 [1], the IC50 is greater than 0.3 µg/mL. Further, the results for the Control with MCF7 [2], in the experiment on MCF7 [3] and in the experiment with MCF7 [4] were 85%, 74.7% and 77.8%, respectively.
As to `COc1cccc2c1C(=O)c1c(O)c3c(c(O)c1C2=O)C[C@@](O)(C(=O)CO)C[C@@H]3O[C@H]1C[C@H](N)[C@H](O)[C@H](C)O1.Cl` [DOXORUBICIN HYDROCHLORIDE], the Control in the experiment on MCF7 [2] was determined as 41%; in the experiment with MCF7 [3], 35.3%; with MCF7 [5] it was 74.7%; in the experiment with MCF7 [4], 14.9%.

The record behind these values is ChEMBL document CHEMBL1137858, “Formation of squaric acid amides of anthracycline antibiotics. Synthesis and cytotoxic properties” (Bioorg Med Chem Lett, 2004).
